For test [1], the target named is T1, Gag-Pol polyprotein [489-587] (Human immunodeficiency virus 1, UniProt P04585).
T1 construct: 489-587
Nature of the test: Inhibitory activity against DNA -dependent DNA polymerase (DDDP) of HIV-1 RT Nucleic Acid polymerase. Summed up: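 Dimeric (p66/p51) HIV-1 RT in the RT buffer, reacted 1 h at 37 °C. Template was activated calf thymus DNA (final 20 µg/mL), with dATP, dCTP and dGTP each at final 50 µM plus 5 µCi [3H]TTP. Acid-insoluble label was counted by scintillation. Prescreened at 200 µg/mL, then 10 half-log concentrations in duplicate; IC50 read from dose-response curves.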

Test [2] has as its target T1, Gag-Pol polyprotein [489-587]. Nature of the test: Inhibitory activity against RNA-dependent DNA polymerase (RDDP) of HIV-1 RT Nucleic Acid polymerase. Summed up:
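Purified dimeric (p66/p51) HIV-1 RT (0.08 µg) in pH 8.0 Tris-HCl with KCl, MgCl2, DTT, glutathione, EGTA and BSA. Template-primer was 41 µM poly(rA) with 9.5 µM oligo(dT), plus 20 µM TTP and [3H]TTP. Incubated 1 h at 37 °C, stopped at 80 °C, and counted on filters. Prescreened at 200 µg/mL; IC50 taken from 10 half-log doses in duplicate.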

Test [3] shares this target. Nature of the test: Inhibitory activity against TIBO-resistant HIV-1 RT Nucleic Acid polymerase.

What is called IC50 is the concentration that inhibits the measured activity by half.

Turning to `CCCc1cc(=O)oc2c3c(c4c(c12)OC(C)(C)C=C4)O[C@@H](C)[C@H](C)[C@@H]3O`, the concentration for half-maximal inhibition (IC50) in test [1] was 156000 nM; in test [2], 27.8 µM.
Take `CCCc1cc(=O)oc2c3c(c4c(c12)OC(C)(C)C=C4)O[C@H](C)[C@@H](C)[C@@H]3O` [(10R,11S,12S)-12-Hydroxy-6,6,10,11-tetramethyl-4-propyl-11,12-dihydro-6H,10H-dipyrano[2,3-f;2',3'-h]chromen-2-one]: the IC50 was found to be 10.1 µM in test [3] and 380 nM in test [1].
For the compound `CCCc1cc(=O)oc2c3c(c4c(c12)OC(C)(C)C=C4)O[C@@H](C)C(C)[C@@H]3O` (stereo partly drawn) [(10S,12S)-12-Hydroxy-6,6,10,11-tetramethyl-4-propyl-11,12-dihydro-6H,10H-dipyrano[2,3-f;2',3'-h]chromen-2-one], the values for the IC50 in test [3], in test [1] and in test [2] were 17.6 µM, 700 nM and 0.97 µM, respectively.

The values are drawn from BindingDB's records for doi:10.1021/jm950797i (Medichem Research, 1996).
